Here are results for four compounds from ChEMBL document CHEMBL4184131, “Cyclotheonellazoles A-C, Potent Protease Inhibitors from the Marine Sponge Theonella aff. swinhoei” (J Nat Prod, 2017).

≈ marks a conversion by molar mass, not a printed value. Starred links: 1 amine or outer side, 2 acyl side, 3 side chain; linkers in the order of their positions; H or OH if unused. Positions of bridges follow the written chain, without caps; N, C: chain ends. Non-standard residues stand in square brackets, D forms with d. Residues, ends and D or L forms follow the SMILES beside them. *: point of attachment. X2 = O=C(/C=C/c1csc([C@H](Cc2ccc(O)cc2)N[*:1])n1)[*:2]; X1 = CC[C@H](C)[C@H](N[*:1])C(=O)C(=O)[*:2]; Benzoyl(4-OH) = O=C(c1ccc(O)cc1)*; Cya = N[C@@H](CS(=O)(=O)O)C(=O)O; Nva = CCC[C@H](N)C(=O)O; Abu = CC[C@H](N)C(=O)O; Dap = NC[C@H](N)C(=O)O

The test system of test [1] is Plasmodium falciparum. Nature of the test: Antiplasmodial activity against Plasmodium falciparum assessed as inhibition of parasite growth incubated for 48 hrs by colorimetry based p-LDH assay. The test is classed as functional, organism-based.
The nature of test [2]: Inhibition of chymotrypsin (unknown origin) incubated for 30 mins using Suc-Gly-Gly-phenylalanine-p-nitroanilide substrate by spectrophotometry. Further details: species or system Homo sapiens. In outline:
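In Tris buffer (0.6 g Tris HCl/100 mL, pH 7.5), enzyme and Suc-Gly-Gly-Phe-p-nitroanilide substrate each dissolved in buffer at 1 mg/mL. Enzyme and sample preincubated 5 min at 37 °C, then substrate added. Absorbance at 405 nm read kinetically over 30 min. Samples from 1 mg/mL DMSO stock serially diluted; IC50 fitted by four-parameter logistic model.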

The nature of test [3]: Inhibition of elastase (unknown origin) incubated for 20 mins using N-Suc-Ala-Ala-Ala-p-nitroanilide substrate by spectrophotometry. Also on record: species or system Homo sapiens. An outline of the steps:
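Tris buffer (2.422 g Tris HCl/100 mL, pH 8.0). Enzyme stock 75 mg/mL and N-Suc-Ala-Ala-Ala-p-nitroanilide stock 0.9 mg/mL, both in buffer. Enzyme with sample preincubated 20 min at 30 °C before substrate addition. Absorbance at 405 nm followed kinetically over 20 min. Serial dilutions from 1 mg/mL DMSO stock; IC50 from four-parameter logistic fit.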

In test [4] the test system is Plasmodium falciparum. Nature of the test: Antiplasmodial activity against Plasmodium falciparum. The test is classed as functional, organism-based.

`CCC[C@@H]1NC(=O)[C@@H](NC(=O)[C@H](C)NC(=O)CNC(=O)c2ccc(O)cc2)CNC(=O)[C@H](CS(=O)(=O)[O-])NC(=O)/C=C/c2csc(n2)[C@H](Cc2ccc(O)cc2)NC(=O)C(=O)[C@H]([C@@H](C)CC)NC1=O.[Na+]` ({Benzoyl(4-OH)}-GA[Dap][Nva][X1][X2][Cya]; lactam 3-C): the values for the IC50 in test [1], in test [2] and in test [3] were above 20 µg/mL, 0.62 nM and 0.034 nM, respectively.

`CO[C@H]1C[C@H](CC[C@H](C)[C@H](O)[C@H](C)[C@H]2OC(=O)/C=C/C(C)=C/C[C@H](O)C[C@@H]3C=CC[C@@H](C[C@H](OC)[C@@H](C)[C@@H](O)C[C@@H](O)[C@H](C)[C@@H]([C@@H](C)[C@@H](O)[C@@H](C)CC[C@H]4C[C@H](OC)C[C@H](C)O4)OC(=O)/C=C/C(C)=C/C[C@H](O)C[C@@H]4C=CC[C@@H](C[C@H](OC)[C@@H](C)[C@@H](O)C[C@@H](O)[C@@H]2C)O4)O3)O[C@@H](C)C1` [Swinholide A] returned an IC50 in test [4] of 4.75 µg/mL (≈ 3.42 µM).

For `CC[C@H](C)[C@@H]1NC(=O)[C@H](CC(C)C)NC(=O)[C@@H](NC(=O)[C@H](C)NC(=O)CNC(=O)c2ccc(O)cc2)CNC(=O)[C@H](CS(=O)(=O)[O-])NC(=O)/C=C/c2csc(n2)[C@H](Cc2ccc(O)cc2)NC(=O)C1=O.[Na+]` ({Benzoyl(4-OH)}-GA[Dap]L[X1][X2][Cya]; lactam 3-C), the figures for the IC50 in test [1], in test [2] and in test [3] were above 20 µg/mL, 2.8 nM and 0.1 nM, respectively.

Turning to `CC[C@@H]1NC(=O)[C@@H](NC(=O)[C@H](C)NC(=O)CNC(=O)c2ccc(O)cc2)CNC(=O)[C@H](CS(=O)(=O)[O-])NC(=O)/C=C/c2csc(n2)[C@H](Cc2ccc(O)cc2)NC(=O)C(=O)[C@H]([C@@H](C)CC)NC1=O.[Na+]` ({Benzoyl(4-OH)}-GA[Dap][Abu][X1][X2][Cya]; lactam 3-C), the IC50 in test [1] was above 20 µg/mL; in test [2] it was 2.3 nM; in test [3], 0.099 nM.

As a reminder, the IC50 is the concentration at which inhibition is half-maximal.
